Values after ≈ are worked out from the molar mass of the structure shown.
Key:
Format in all cases: functional
Escherichia coli = assay: In vitro antibacterial activity against ATCC 25922 strain of Escherichia coli
How it was run: (§1)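 MIC by microbroth dilution in Mueller-Hinton broth following NCCLS guidelines.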

Klebsiella pneumoniae = assay: In vitro antibacterial activity against ATCC 100331 strain of Klebsiella pneumoniae; how it was run: as §1
Pseudomonas aeruginosa [1] = assay: In vitro antibacterial activity against SG 137 strain of Pseudomonas aeruginosa; how it was run: as §1
Serratia marcescens = assay: In vitro antibacterial activity against SG 621 strain of Serratia marcescens; how it was run: as §1
Staphylococcus aureus = assay: In vitro antibacterial activity against SG 511 strain of Staphylococcus aureus; how it was run: as §1
[2] = system: Stenotrophomonas maltophilia; assay: In vitro antibacterial activity against GN 12873 strain of Stenotrophomonas maltophilia; how it was run: as §1
Pseudomonas aeruginosa [3] = assay: In vitro antibacterial activity against ATCC 27853 strain of Pseudomonas aeruginosa; how it was run: as §1

| SMILES | MIC (Escherichia coli) [µg/mL] | MIC (Klebsiella pneumoniae) [µg/mL] | MIC (Pseudomonas aeruginosa [1]) [µg/mL] | MIC (Serratia marcescens) [µg/mL] | MIC (Staphylococcus aureus) [µg/mL] | MIC [2] [µg/mL] | MIC (Pseudomonas aeruginosa [3]) [µg/mL] |
| --- | --- | --- | --- | --- | --- | --- | --- |
| COC(=O)Oc1cc(Br)cc(C(=O)N(C)CCCN(CC(=O)NC(C(=O)NC2C(=O)N3C2SC(C)(C)C3C(=O)O)c2ccccc2)C(=O)c2cc(Br)cc(OC(=O)OC)c2OC(=O)OC)c1OC(=O)OC (stereo unspecified) | < 0.005 | < 0.005 | < 0.005 | 0.02 (≈ 0.0175 µM) | 6.25 (≈ 5.48 µM) | 0.02 (≈ 0.0175 µM) | 0.05 (≈ 0.0439 µM) |
| COC(=O)Oc1cccc2c(=O)n(CC(=O)Nc3cc(NC(=O)Cn4c(=O)oc5c(OC(=O)OC)cccc5c4=O)cc(C(=O)NC(C(=O)NC4C(=O)N5C4SC(C)(C)C5C(=O)O)c4ccccc4)c3)c(=O)oc12 (stereo unspecified) | 25 (≈ 24.1 µM) | 1.56 (≈ 1.5 µM) | 0.05 (≈ 0.0482 µM) | 12.5 (≈ 12 µM) | 25 (≈ 24.1 µM) | 3.12 (≈ 3.01 µM) | 1.56 (≈ 1.5 µM) |
| CC(=O)Oc1cccc(C(=O)Nc2cc(NC(=O)c3cccc(OC(C)=O)c3OC(C)=O)cc(C(=O)NC(C(=O)NC3C(=O)N4C3SC(C)(C)C4C(=O)O)c3ccccc3)c2)c1OC(C)=O (stereo unspecified) | 100 (≈ 108 µM) | 3.12 (≈ 3.38 µM) | 0.4 (≈ 0.433 µM) |  | 25 (≈ 27.1 µM) | 1.56 (≈ 1.69 µM) | 3.12 (≈ 3.38 µM) |
| CC1(C)S[C@@H]2[C@H](NC(=O)[C@H](N)c3ccccc3)C(=O)N2[C@H]1C(=O)O [AMPICILLIN] | 6.25 (≈ 17.9 µM) | 6.25 (≈ 17.9 µM) | > 100 | 25 (≈ 71.5 µM) | 0.4 (≈ 1.14 µM) | > 100 | > 100 |
| COC(=O)Oc1cc(Cl)cc(C(=O)N(C)CCCN(CC(=O)NC(C(=O)NC2C(=O)N3C2SC(C)(C)C3C(=O)O)c2ccccc2)C(=O)c2cc(Cl)cc(OC(=O)OC)c2OC(=O)OC)c1OC(=O)OC (stereo unspecified) | 0.05 (≈ 0.0476 µM) | < 0.005 | < 0.005 | 0.02 (≈ 0.019 µM) | 12.5 (≈ 11.9 µM) | 0.02 (≈ 0.019 µM) | 0.1 (≈ 0.0952 µM) |
| CC1(C)S[C@@H]2[C@H](NC(=O)[C@H](NC(=O)N3CCNC3=O)c3ccccc3)C(=O)N2[C@H]1C(=O)O [AZLOCILLIN] | 6.25 (≈ 13.5 µM) | 6.25 (≈ 13.5 µM) | 6.25 (≈ 13.5 µM) | 50 (≈ 108 µM) | 0.4 (≈ 0.867 µM) | 25 (≈ 54.2 µM) | 6.25 (≈ 13.5 µM) |
| COC(=O)Oc1cccc(C(=O)N(CCCCn2c(=O)oc3c(OC(=O)OC)cccc3c2=O)CC(=O)NC(C(=O)NC2C(=O)N3C2SC(C)(C)C3C(=O)O)c2ccccc2)c1OC(=O)OC (stereo unspecified) | 0.01 (≈ 0.0105 µM) | < 0.005 | 0.04 (≈ 0.0421 µM) | < 0.005 | 2.5 (≈ 2.63 µM) | 0.04 (≈ 0.0421 µM) | 0.156 (≈ 0.164 µM) |
| COC(=O)Oc1cccc(C(=O)N(CCCn2c(=O)oc3c(OC(=O)OC)cccc3c2=O)C(C)CCC(=O)NC(C(=O)NC2C(=O)N3C2SC(C)(C)C3C(=O)O)c2ccccc2)c1OC(=O)OC (stereo unspecified) | 1.56 (≈ 1.6 µM) | 0.2 (≈ 0.205 µM) | 0.1 (≈ 0.102 µM) | 0.1 (≈ 0.102 µM) | 1.56 (≈ 1.6 µM) | 0.4 (≈ 0.409 µM) | 3.12 (≈ 3.19 µM) |
| COC(=O)Oc1cccc2c(=O)n(-c3cc(C(=O)NC(C(=O)NC4C(=O)N5C4SC(C)(C)C5C(=O)O)c4ccccc4)cc(-n4c(=O)oc5c(OC(=O)OC)cccc5c4=O)c3)c(=O)oc12 (stereo unspecified) | 25 (≈ 27.1 µM) | 6.25 (≈ 6.77 µM) | 0.2 (≈ 0.216 µM) | 12.5 (≈ 13.5 µM) | 25 (≈ 27.1 µM) | 0.78 (≈ 0.844 µM) | 1.56 (≈ 1.69 µM) |
| CC(=O)Oc1cccc(C(=O)NCCCCN(CC(=O)NC(C(=O)NC2C(=O)N3C2SC(C)(C)C3C(=O)O)c2ccccc2)C(=O)c2cccc(OC(C)=O)c2OC(C)=O)c1OC(C)=O (stereo unspecified) | < 0.005 | < 0.005 | < 0.005 | < 0.005 | 5 (≈ 5.45 µM) | 0.005 (≈ 0.00545 µM) | 0.05 (≈ 0.0545 µM) |
| COC(=O)Oc1cccc(C(=O)N(C)CCCN(CC(=O)NC(C(=O)NC2C(=O)N3C2SC(C)(C)C3C(=O)O)c2ccccc2)C(=O)c2cccc(OC(=O)OC)c2OC(=O)OC)c1OC(=O)OC (stereo unspecified) | 0.02 (≈ 0.0204 µM) | 0.005 (≈ 0.00509 µM) | 0.04 (≈ 0.0407 µM) | 0.02 (≈ 0.0204 µM) | 5 (≈ 5.09 µM) | 0.08 (≈ 0.0815 µM) | 0.31 (≈ 0.316 µM) |

— ChEMBL document CHEMBL1135500, “Highly antibacterial active aminoacyl penicillin conjugates with acylated bis-catecholate siderophores based on secondary diamino acids and related compounds” (2002)
